Test results published in ChEMBL document CHEMBL1649126, “Debio 025, a cyclophilin binding molecule, is highly efficient in clearing hepatitis C virus (HCV) replicon-containing cells when used alone or in combination with specifically targeted antiviral therapy for HCV (STAT-C) inhibitors” (Antimicrob Agents Chemother, 2009).
Calls of active or inactive are those of the source. The rule behind the calls is not given here.

Experiments:
[1] = test system: Hepatitis C virus; experiment: Antiviral activity against HCV genotype 1b infected in human Huh-9-13 cells assessed as reduction in viral replication after 3 days by quantitative RT-PCR; assay type: functional, organism-based, Hepacivirus hominis; settings: 72 h
Method in brief: (§1)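 Huh 9-13 cells carrying a subgenomic HCV replicon were seeded at 5 x 10^3 cells/well in medium with G418 and incubated 24 h at 37°C. Serial dilutions were then added in G418-free medium for 3 days. Cells were lysed, heated 15 min at 75°C, and replicon RNA was quantified by RT-qPCR against a neomycin plasmid standard. EC50 is the 50% RNA reduction versus untreated cells.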

[2] = test system: Hepatitis C virus; experiment: Antiviral activity against HCV genotype 1b infected in human Huh-9-13 cells assessed as reduction in viral replication selected after 1 passages at 0.82 uM by quantitative RT-PCR; assay type: functional, Hepacivirus hominis
Method in brief: (§2)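 Huh 9-13 replicon cells were seeded at 3 x 10^5 per 25-cm2 flask without G418, with compound. They were passaged at about 90% confluence and reseeded at 3 x 10^5 with the same concentration. HCV RNA was measured by RT-qPCR at each passage as % of the untreated control at the same passage. In rebound, compound was removed and G418 (1,000 µg/ml) restored.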

[3] = test system: Hepatitis C virus; experiment: Antiviral activity against HCV genotype 1b infected in human Huh-9-13 cells assessed as reduction in viral replication selected after 1 passages at 5 ug/ml by quantitative RT-PCR; assay type: functional, Hepacivirus hominis; method in brief: as §2
[4] = test system: Hepatitis C virus; experiment: Antiviral activity against HCV genotype 1b infected in human Huh-9-13 cells assessed as reduction in viral replication selected after 2 passages at 5 ug/ml by quantitative RT-PCR; assay type: functional, organism-based; settings: Hepacivirus hominis; method in brief: as §2
[5] = test system: Hepatitis C virus; experiment: Antiviral activity against HCV genotype 1b infected in human Huh-9-13 cells assessed as reduction in viral replication selected after 2 passages at 1 ug/ml by quantitative RT-PCR; assay type: functional, organism-based; settings: Hepacivirus hominis; method in brief: as §2
[6] = test system: Hepatitis C virus; experiment: Antiviral activity against HCV genotype 1b infected in human Huh-9-13 cells assessed as reduction in viral replication selected after 6 passages at 2 uM by quantitative RT-PCR; assay type: functional, organism-based; settings: Hepacivirus hominis
Method in brief: (§3)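 Resistant replicons were selected by passaging Huh 9-13 cells under 1 mg/ml G418 with gradually increasing inhibitor concentrations.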

[7] = test system: Hepatitis C virus; experiment: Antiviral activity against HCV genotype 1b infected in human Huh-9-13 cells assessed as reduction in viral replication selected after 6 passages at 2 uM by quantitative RT-PCR relative to wild type virus; assay type: functional, Hepacivirus hominis; method in brief: as §3
[8] = test system: Hepatitis C virus; experiment: Antiviral activity against compound-resistant HCV genotype 1b infected in human Huh-9-13 cells assessed as reduction in viral replication after 3 days by quantitative RT-PCR; assay type: functional, organism-based, Hepacivirus hominis; settings: 72 h; method in brief: as §1
[9] = test system: Hepatitis C virus; experiment: Antiviral activity against 2'-C-methyl-2'-fluoro-cytidine-resistant HCV genotype 1b infected in human Huh-9-13 cells assessed as reduction in viral replication after 3 days by quantitative RT-PCR; assay type: functional, organism-based, Hepacivirus hominis; settings: 72 h; method in brief: as §1
[10] = test system: Hepatitis C virus; experiment: Antiviral activity against BILN 2061-resistant HCV genotype 1b infected in human Huh-9-13 cells assessed as reduction in viral replication after 3 days by quantitative RT-PCR; assay type: functional, organism-based, Hepacivirus hominis; settings: 72 h; method in brief: as §1
[11] = test system: Hepatitis C virus; experiment: Antiviral activity against VX 950-resistant HCV genotype 1b infected in human Huh-9-13 cells assessed as reduction in viral replication after 3 days by quantitative RT-PCR; assay type: functional, organism-based, Hepacivirus hominis; settings: 72 h; method in brief: as §1
[12] = test system: Hepatitis C virus; experiment: Antiviral activity against cyclosporine-resistant HCV genotype 1b infected in human Huh-9-13 cells assessed as reduction in viral replication after 3 days by quantitative RT-PCR; assay type: functional, organism-based, Hepacivirus hominis; settings: 72 h; method in brief: as §1
[13] = test system: Hepatitis C virus; experiment: Antiviral activity against R479-resistant HCV genotype 1b infected in human Huh-9-13 cells assessed as reduction in viral replication after 3 days by quantitative RT-PCR; assay type: functional, organism-based, Hepacivirus hominis; settings: 72 h; method in brief: as §1
[14] = test system: Hepatitis C virus; experiment: Antiviral activity against HCV genotype 1b infected in human Huh-9-13 cells assessed as reduction in viral replication selected after 2 passages at 30 ug/ml by quantitative RT-PCR; assay type: functional, organism-based; settings: Hepacivirus hominis; method in brief: as §2
[15] = test system: Hepatitis C virus; experiment: Antiviral activity against HCV genotype 1b infected in human Huh-9-13 cells assessed as reduction in viral replication selected after 3 passages at 30 ug/ml by quantitative RT-PCR; assay type: functional, organism-based; settings: Hepacivirus hominis; method in brief: as §2
[16] = test system: Hepatitis C virus; experiment: Antiviral activity against HCV genotype 1b infected in human Huh-9-13 cells assessed as reduction in viral replication selected after 5 passages at 1 uM by quantitative RT-PCR; assay type: functional, organism-based; settings: Hepacivirus hominis; method in brief: as §3
[17] = test system: Hepatitis C virus; experiment: Antiviral activity against HCV genotype 1b infected in human Huh-9-13 cells assessed as reduction in viral replication selected after 5 passages at 1 uM by quantitative RT-PCR relative to wild type virus; assay type: functional, Hepacivirus hominis
[18] = test system: Hepatitis C virus; experiment: Antiviral activity against HCV genotype 1b infected in human Huh-9-13 cells assessed as reduction in viral replication selected after 5 passages at 4 uM by quantitative RT-PCR; assay type: functional, organism-based; settings: Hepacivirus hominis; method in brief: as §3
[19] = test system: Hepatitis C virus; experiment: Antiviral activity against HCV genotype 1b infected in human Huh-9-13 cells assessed as reduction in viral replication selected after 7 passages at 15 uM by quantitative RT-PCR relative to wild type virus; assay type: functional, Hepacivirus hominis; method in brief: as §3
[20] = test system: Hepatitis C virus; experiment: Antiviral activity against HCV genotype 1b infected in human Huh-9-13 cells assessed as reduction in viral replication selected after 5 passages at 4 uM by quantitative RT-PCR relative to wild type virus; assay type: functional, Hepacivirus hominis; method in brief: as §3
[21] = test system: Hepatitis C virus; experiment: Antiviral activity against HCV genotype 1b infected in human Huh-9-13 cells assessed as reduction in viral replication selected at 0.5 uM by quantitative RT-PCR; assay type: functional, organism-based; settings: Hepacivirus hominis
[22] = test system: Hepatitis C virus; experiment: Antiviral activity against HCV genotype 1b infected in human Huh-9-13 cells assessed as reduction in viral replication selected at 0.1 uM by quantitative RT-PCR; assay type: functional, organism-based; settings: Hepacivirus hominis
[23] = test system: Hepatitis C virus; experiment: Antiviral activity against HCV genotype 1b infected in human Huh-9-13 cells assessed as reduction in viral replication selected after 3 passages at 1 ug/ml by quantitative RT-PCR […]; assay type: functional, organism-based; settings: Hepacivirus hominis
[24] = test system: Hepatitis C virus; experiment: Antiviral activity against HCV genotype 1b infected in human Huh-9-13 cells assessed as reduction in viral replication selected after 7 passages at 5 ug/ml by quantitative RT-PCR […]; assay type: functional, organism-based; settings: Hepacivirus hominis
[25] = test system: Hepatitis C virus; experiment: Antiviral activity against HCV genotype 1b infected in human Huh-9-13 cells assessed as reduction in viral replication selected after 7 passages at 30 ug/ml by quantitative RT-PCR […]; assay type: functional, organism-based; settings: Hepacivirus hominis
[26] = Cytotoxicity against human Huh-9-13 cells at 1 ug/ml after 3 days by MTT assay; assay type: cell-based; settings: 72 h
[27] = Cytotoxicity against human Huh-9-13 cells at 5 ug/ml after 3 days by MTT assay; assay type: cell-based; settings: 72 h
[28] = Cytotoxicity against human Huh-9-13 cells at 30 ug/ml after 3 days by MTT assay; assay type: cell-based; settings: 72 h
[29] = test system: Hepatitis C virus; experiment: Antiviral activity against HCV genotype 1b infected in human Huh-9-13 cells assessed as reduction in viral replication selected after 7 passages at 0.25 ug/ml by quantitative RT-PCR; assay type: functional, organism-based; settings: Hepacivirus hominis
Method in brief: (§4)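 Clearance-rebound in Huh 9-13 replicon cells over seven consecutive passages without G418, using twofold dilutions from 0.50 to 0.016 µg/ml. Rebound passages omitted compound under 1,000 µg/ml G418. Remaining HCV RNA was measured by RT-qPCR each passage as % of the untreated control at the same passage number.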

[30] = test system: Hepatitis C virus; experiment: Antiviral activity against HCV genotype 1b infected in human Huh-9-13 cells assessed as reduction in viral replication selected after 8 passages at 0.25 ug/ml by quantitative RT-PCR; assay type: functional, organism-based; settings: Hepacivirus hominis; method in brief: as §4

SMILES	EC50 [1] [nM]	EC50 [8] [nM]	EC50 [9] [nM]	EC50 [10] [nM]	EC50 [11] [nM]	EC50 [12] [nM]	EC50 [13] [nM]	further results
CCC[C@H](NC(=O)[C@@H]1[C@H]2CCC[C@H]2CN1C(=O)[C@@H](NC(=O)[C@@H](NC(=O)c1cnccn1)C1CCCCC1)C(C)(C)C)C(=O)C(=O)NC1CC1 [TELAPREVIR]	580	90	1020	790	14000			inhibition at 0.82 µM [2]: 96.5%; inhibition at 5 µg/mL [3]: 96.5%; inhibition [4]: inactive; inhibition [5]: inactive; inhibition [6]: inactive; fold change (FC) [7]: 4
C/C=C/C[C@@H](C)[C@@H](O)[C@H]1C(=O)N[C@@H](CC)C(=O)N(C)CC(=O)N(C)[C@@H](CC(C)C)C(=O)N[C@@H](C(C)C)C(=O)N(C)[C@@H](CC(C)C)C(=O)N[C@@H](C)C(=O)N[C@H](C)C(=O)N(C)[C@@H](CC(C)C)C(=O)N(C)[C@@H](CC(C)C)C(=O)N(C)[C@@H](C(C)C)C(=O)N1C [CYCLOSPORINE]		350	400	4	490	3850	1980	
NC(=O)c1ncn([C@@H]2O[C@H](CO)[C@@H](O)[C@H]2O)n1								inhibition [14]: inactive; inhibition [15]: inactive
COc1ccc2c(O[C@@H]3C[C@H]4C(=O)N[C@]5(C(=O)O)C[C@H]5/C=C\CCCCC[C@H](NC(=O)OC5CCCC5)C(=O)N4C3)cc(-c3csc(NC(C)C)n3)nc2c1 [CILUPREVIR]		100	290	1250	310	170	2160	inhibition [16]: inactive; fold change (FC) [17]: 50
[N-]=[N+]=N[C@]1(CO)O[C@@H](n2ccc(N)nc2=O)[C@H](O)[C@@H]1O [4'-AZIDOCYTIDINE]		120	3380	20	690	260	15600	Activity [18]: inactive; fold change (FC) [19]: 8; fold change (FC) [20]: 3; inhibition [21]: Active; inhibition [22]: inactive
C/C=C/C[C@@H](C)[C@@H](O)[C@H]1C(=O)N[C@@H](CC)C(=O)N(C)[C@H](C)C(=O)N(CC)[C@@H](C(C)C)C(=O)N[C@@H](C(C)C)C(=O)N(C)[C@@H](CC(C)C)C(=O)N[C@@H](C)C(=O)N[C@H](C)C(=O)N(C)[C@@H](CC(C)C)C(=O)N(C)[C@@H](CC(C)C)C(=O)N(C)[C@@H](C(C)C)C(=O)N1C [ALISPORIVIR]	40	2720	410	4	360	3010	2760	inhibition at 0.82 µM [2]: 96.5%; inhibition at 5 µg/mL [3]: 96.5%; inhibition [4]: inactive; inhibition [5]: inactive; Activity [23]: Active; inhibition [24]: inactive; inhibition [25]: inactive; Activity [26]: Non-toxic; Activity [27]: Non-toxic; Activity [28]: Non-toxic; inhibition [29]: Active; Activity [30]: Active
C[C@@]1(O)[C@H](O)[C@@H](CO)O[C@H]1n1ccc(N)nc1=O	410	110	30200	40	1010	210	1160	
